Source: PubChem BioAssay AID489030 (Sanford-Burnham Center for Chemical Genomics, 2010)
The campaign covered roughly 330,000 compounds. About 2,400 (0.73%) were called active. The sample as a whole holds a higher share of actives than the screen did. Unmarked numbers belong to inactive results. Rule for the calls: active = inhibition of at least 40% at 20 µM; inactive = the rest.

Target: Apoptotic protease-activating factor 1 (Homo sapiens) (UniProt O14727)
Assay: inhibitors of human Apaf-1 apoptosome, primary screen, biochemical, DEVD-Rh110 fluorescence, uHTS (AID 489030);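 note: plate controls were DMSO wells for no effect and DEVD-CHO caspase inhibitor wells for full effect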
Details: reconstituted apoptosome caspase-3 activity, at 20 µM, active compounds read high
Method in brief: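 Material: reconstituted apoptosome with Apaf-1, cytochrome c, caspase-9, procaspase-3, dATP. Technique: Rh110 fluorescence intensity. Buffer or medium: pH 7.5 Hepes buffer with CHAPS, BSA, DTT. Times: 30 min plus 50 min, RT.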

Chain of Apoptotic protease-activating factor 1 (Homo sapiens) (O14727 whole entry, looked up): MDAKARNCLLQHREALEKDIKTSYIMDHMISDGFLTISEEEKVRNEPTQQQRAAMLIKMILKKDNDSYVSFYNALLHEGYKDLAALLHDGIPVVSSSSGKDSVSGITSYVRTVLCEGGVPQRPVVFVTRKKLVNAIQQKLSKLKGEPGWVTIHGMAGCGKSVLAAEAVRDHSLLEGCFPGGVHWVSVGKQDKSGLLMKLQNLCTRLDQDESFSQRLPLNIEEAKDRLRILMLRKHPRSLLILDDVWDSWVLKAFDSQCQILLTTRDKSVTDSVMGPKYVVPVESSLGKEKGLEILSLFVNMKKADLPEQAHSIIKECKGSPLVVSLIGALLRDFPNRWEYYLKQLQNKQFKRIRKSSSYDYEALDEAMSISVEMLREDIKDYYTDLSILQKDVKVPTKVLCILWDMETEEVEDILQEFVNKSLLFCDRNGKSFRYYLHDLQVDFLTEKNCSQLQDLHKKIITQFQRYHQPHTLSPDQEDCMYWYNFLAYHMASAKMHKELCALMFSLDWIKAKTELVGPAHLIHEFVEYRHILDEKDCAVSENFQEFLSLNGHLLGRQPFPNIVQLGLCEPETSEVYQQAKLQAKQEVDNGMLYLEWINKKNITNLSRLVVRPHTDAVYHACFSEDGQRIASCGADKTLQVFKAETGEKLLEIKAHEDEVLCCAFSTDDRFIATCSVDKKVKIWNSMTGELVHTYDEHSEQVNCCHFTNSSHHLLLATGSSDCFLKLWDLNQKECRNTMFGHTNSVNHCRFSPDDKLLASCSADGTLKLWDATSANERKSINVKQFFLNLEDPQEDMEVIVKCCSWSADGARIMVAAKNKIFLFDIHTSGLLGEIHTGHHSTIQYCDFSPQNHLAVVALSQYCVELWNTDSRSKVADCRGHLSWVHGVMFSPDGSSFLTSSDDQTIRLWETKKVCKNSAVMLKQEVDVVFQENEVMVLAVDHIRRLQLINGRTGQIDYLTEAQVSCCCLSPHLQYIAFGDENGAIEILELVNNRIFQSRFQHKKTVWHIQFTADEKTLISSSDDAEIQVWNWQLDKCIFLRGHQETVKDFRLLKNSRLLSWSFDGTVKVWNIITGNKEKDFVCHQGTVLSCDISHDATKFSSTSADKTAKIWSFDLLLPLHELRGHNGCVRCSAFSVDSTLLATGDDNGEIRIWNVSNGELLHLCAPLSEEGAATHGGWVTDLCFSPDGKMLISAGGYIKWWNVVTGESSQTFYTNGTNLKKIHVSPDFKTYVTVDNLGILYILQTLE

Structure (SMILES) | inhibition
c1ccc2c(CCN3CCNC[C@H]3Cc3cccc4ccccc34)cccc2c1 | 67% (active)
CS(=O)(=O)N(CC(=O)N1CCN(c2ccc(F)cc2)CC1)C1CCCCC1 | -2.79%
CC[N+](C)(CC)CCC[n+]1c(-c2ccccc2)c2cc(N)ccc2c2ccc(N)cc21 | 98.2% (active)
COc1ccc(C2/C(=C(/O)c3ccccc3)C(=O)C(=O)N2C)c(OC)c1 (stereo unspecified) | 2.34%
CCN1C(=O)c2cccc3c(S(=O)(=O)Nc4ccccc4O)ccc1c23 | 5.31%
CCOc1cc(-c2nc3cc(C)ccn3c2NCC2CCCO2)ccc1O (stereo unspecified) | 9.28%
OC(CNCC1CCCO1)Cn1c2ccc(Br)cc2c2cc(Br)ccc21 (stereo unspecified) | 43.4% (active)
COc1ccc(-n2nc3c(N4CCC(C(=O)NCc5ccccc5)CC4)nnc(C)c3c2C)cc1 | 7.29%
Cc1ccsc1/C=N/n1c(=S)[nH]nc(C)c1=O | 2.31%
O=c1nc(N/N=C/c2ccco2)cn[nH]1 | 2.62%
CC(C)Oc1ccc(Cc2n[nH]c(=S)n2Cc2ccccc2)cc1Cl | -15.3%
CCCCN(C(=O)C1=NN(c2cc(C)ccc2C)C(=O)CC1)c1c(N)n(CCC)c(=O)[nH]c1=O | -17%
OCCNc1nc(Nc2ccc(Cl)c(Cl)c2)nc2ccccc12 | 24.2%
COc1ccccc1C(=O)N1C(CC(=O)Nc2ccccc2C)C(=O)NC2CCCCC21 (stereo unspecified) | -7.88%
CN(C)S(=O)(=O)c1ccc2oc(SCC(=O)Nc3ccccc3F)nc2c1 | 61.1% (active)
Cc1ccc(S(=O)(=O)C(C#N)c2nc3ccccc3nc2N2CCCC2)cc1C (stereo unspecified) | 60% (active)
CC(NC(=O)c1ccccc1SCC(=O)N1CCCC1)c1ccccc1 (stereo unspecified) | 41.6% (active)
O=c1c2ccccc2[nH]c(=S)n1CCN1CCC(=C(c2ccc(F)cc2)c2ccc(F)cc2)CC1 | 15.1%
O=C1CCCCC1C(=O)c1ccccc1 (stereo unspecified) | -20%
CCC(C)[C@@H](C(=O)N1CCNCC1)n1cc(CCCCN)nn1 (stereo partly specified) | -4.43%
CCN1C(=S)N[C@@H](CCc2ccccc2)[C@H](C(=O)OC)[C@H]1C | -4.74%

Structure (SMILES) | inhibition
CC(C)=CC(=O)Nc1nnc(-c2ccc(F)cc2)s1 | 0.969%
O=C(N/N=C\c1cc(Br)c(Br)o1)C1COc2ccccc2O1 (stereo unspecified) | 6.95%
CC(=O)N=c1ncn(CC(COC(C)=O)OC(C)=O)c2nc[nH]c12 (stereo unspecified) | 74.2% (active)
Cc1ccc(C(C)C)c(OCc2nnc(SCC(=O)Nc3nccs3)n2C)c1 | 11.4%
COC(=O)CCCCCN1C(=O)NC(c2ccc(-c3ccccc3)cc2)C(C(=O)OCc2ccccc2)=C1C (stereo unspecified) | 19.3%
Cc1ccc2c(c1)C1CN(C)CCC1N2S(=O)(=O)c1cccc(F)c1 (stereo unspecified) | 1.11%
COc1ccc(N2CCN(C(=O)c3cn(C)c4ccc(S(=O)(=O)N5CCOCC5)cc4c3=O)CC2)cc1 | -4.77%
Cc1nc(N)[nH]c(=O)c1Oc1cccc(C(F)(F)F)c1 | -9.16%
COc1cc(OC)cc(-c2c(-c3cccs3)c3cc(-c4ccc(OC)cc4F)ccc3n2C)c1 | 11.7%
CC[C@@H](C)[C@@H](C(=O)N1CCN(C(=O)OC(C)(C)C)CC1)n1cc(CCC(=O)O)nn1 | -7.69%
O=C(Nc1cccc(Cl)c1Cl)c1ccccc1NC(=O)C1CC=CCC1C(=O)O (stereo unspecified) | -3.06%
O=C(NCCCn1ccnc1)c1cc2c(s1)CCCC2 | 11.9%
CCCN=C1N(C)C[C@@H]2[C@@H]3C(=O)N(Cc4ccccc4)C(=O)[C@@H]3[C@](C)(C(=O)OC)N12 | 11.4%
CCCCCCCCCCOC(=O)Cn1c(COc2cccc(OC)c2)[n+](C)c2ccccc21 | 65.3% (active)
O=S(=O)(Nc1ccc(O)c2ccccc12)c1ccc(OC(F)(F)F)cc1 | 60.9% (active)
Cc1cc(NC(=O)C(C)SCC(=O)Nc2ccccc2N2CCCCC2)no1 (stereo unspecified) | 18.8%
O=C(NCc1ccccn1)c1ccc2nc(-c3ccco3)c(-c3ccco3)nc2c1 | 60.6% (active)
NC(N)=N/N=C/c1ccc(OCc2ccc(Cl)cc2Cl)cc1 | 65.5% (active)
CCCC[C@@H]1CN=C(N)N1CCc1cccc(F)c1 | 4.48%
O=C(NCCCNCc1ccccc1)c1ccc(/C=N/O)nc1 | 6.05%
CC1(C)CC(=O)C2=C(C1)NCN(CCCN1CCOCC1)C2 | 4.48%

Structure (SMILES) | inhibition
Cc1cc(C)c(C(N)=O)c(Cl)n1 | -5.56%
O=C(COC(=O)C1(c2ccc(F)cc2)CCCC1)N1CCNC1=O | -3.12%
O=C(c1ccccc1)c1cccn1CC(=O)N1CCN(c2ccc(F)cc2)CC1 | 5.66%
COc1ccc(N2CCN(CCNC(=O)c3nnc(Cc4c(F)cccc4Cl)o3)CC2)cc1 | -8.42%
CCOC(=O)Nc1ccc2c(c1)N(C(=O)CN1CCN3CCCC3C1)c1ccccc1CC2 (stereo unspecified) | -1.68%
CC(C)n1cnc2c(NCc3ccccc3)cc(OCC3CCN(C)CC3)cc21 | 96.4% (active)
Cc1ccc(S(=O)(=O)N2CCN(C(=O)c3ccccc3-c3nc4ccccc4s3)CC2)c(C)c1 | 40.3% (active)
Cc1noc(C)c1S(=O)(=O)N(C)C[C@H]1Oc2ccc(NC(=O)C3CCCCC3)cc2C(=O)N([C@H](C)CO)C[C@@H]1C | 1.34%
C=CC[C@@H](CC(=O)N[C@H](CO)Cc1ccccc1)C(=O)N[C@H](C)COC(=O)[C@@H](CC=C)Cc1ccc(F)cc1 | 23%
COc1cccc(-n2c(N)cc(=O)nc2SCC(=O)Nc2cc(C)on2)c1 | 0.469%
CN(CC(=O)Nc1ccc(F)cc1)C(=O)c1ccc(-c2ccc(Cl)cc2)o1 | 22%
O=C(c1ccc(Br)o1)N1CCN(CCOc2ccccc2)CC1 | 5.93%
CC[C@@H](C)[C@@H]1CN([C@@H](C)CN2CCC[C@H]2CN2C(N)=NC[C@H]2C(C)C)C(=N)N1CCc1ccc(Cl)c(Cl)c1 | 25.3%
CC1CN(C(=S)Nc2cccc(F)c2)CC(C)O1 (stereo unspecified) | -7.38%
COC(=O)c1nn(-c2cccc(Cl)c2)ccc1=O | -6.21%
O=C(O)COCC(=O)NCc1csc2ccc(Cl)cc12 | -14.6%
CCN1C(=NCc2ccc(OC)cc2)N[C@@H](CCc2ccccc2)[C@H](C(=O)NCc2ccc(OC)cc2)[C@H]1C | 40.4% (active)
Cc1cc2oc(=O)cc(CN3CCN(Cc4ccccc4)CC3)c2cc1C | 17.9%
COc1ccc(-c2nc(N)sc2C2(O)C(=O)Nc3c(Br)cc(F)cc32)cc1OC (stereo unspecified) | 3.73%
